Laboratory results published in PubChem BioAssay.
Active and inactive are the calls of the source.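 How the source made its calls, unless noted: active means visual image review flags a hit and inhibition of aggregation exceeds 20%; inconclusive means visual hit but inhibition at or below 20%; inactive means no hit on visual image review.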

Experiments:
[1] = inhibitors of TNFa-induced NFkB p65 translocation, primary screen, imaging, HUVEC, MLSMR starter and 10KST1 sets (AID 438;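 active means inhibition above 20% together with a positive visual image hit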;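 further: compound added about 3h40 before a 20 min TNFalpha stimulation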;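 on inhibition: signal is the nuclear over cytoplasmic p65 intensity ratio per well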); settings: HUVEC TNFa-induced p65 nuclear translocation; cell count: measured here: nuclei count (cytotoxicity indicator), at 2.08 µM; inhibition: at 2 µM, stronger effect = higher value, 0% TNFa-plus-vehicle, 100% no-TNFa wells
[2] = inhibitors of mutant huntingtin aggregation, primary screen, imaging, exon1htt(103Q)mCFP cells, high-content imaging (AID 483); settings: exon1htt(103Q)mCFP cell line, aggregate imaging, at 2 µM; inhibition of aggregation: stronger effect = higher value; nuclei count: measured here: cell count, toxicity;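 further: compound exposure lasted 3 days before fixation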;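 on nuclei count: percent of the per-plate median nuclei count of sample wells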
[3] = inhibitors of E-selectin induction by TNFa, primary screen, imaging, HUVEC, immunofluorescence, MLSMR starter and 10KST1 sets (AID 487;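 active means visually confirmed hit in the image check and inhibition above 20%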;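 on inhibition: signal is fraction of cell area covered by stained E-selectin grains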;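 on nuclei count: 100% = median nuclei count of all wells on the same plate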); settings: HUVEC TNFalpha-induced E-selectin immunofluorescence imaging, at 2 µM; inhibition: stronger effect = higher value; nuclei count: measured here: cell number, toxicity
[4] = biological target: Voltage-gated potassium channel subunit beta-2 (Rattus norvegicus) (UniProt P62483); test: KvBeta enzyme negative modulators, primary screen, biochemical, NADPH fluorescence (AID 622;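 active means fluorescence slope higher than the sample average by over 3 SD, cut at about -0.22 in these data, passing the limit was not always enough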;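 further: slope of raw intensity against log time taken from 70 to 1610 s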); settings: recombinant KvBeta, 4-cyanobenzaldehyde reduction, at 10 µM, stronger effect = higher value
Voltage-gated potassium channel subunit beta-2 (Rattus norvegicus), sequence (P62483 whole entry, looked up): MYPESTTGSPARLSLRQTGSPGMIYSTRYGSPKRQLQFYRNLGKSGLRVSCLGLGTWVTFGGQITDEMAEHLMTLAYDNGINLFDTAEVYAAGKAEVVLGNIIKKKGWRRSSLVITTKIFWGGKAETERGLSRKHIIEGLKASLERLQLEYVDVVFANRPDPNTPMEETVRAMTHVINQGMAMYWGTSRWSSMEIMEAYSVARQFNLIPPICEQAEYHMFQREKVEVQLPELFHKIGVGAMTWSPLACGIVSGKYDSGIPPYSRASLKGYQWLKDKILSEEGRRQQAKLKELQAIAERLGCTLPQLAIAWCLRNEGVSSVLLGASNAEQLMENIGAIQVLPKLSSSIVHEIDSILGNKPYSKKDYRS

[5] = biological target: Voltage-gated potassium channel subunit beta-2 (Rattus norvegicus) (UniProt P62483); test: KvBeta positive modulators, primary screen, biochemical, NADPH fluorescence (AID 623;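 active means NADPH fluorescence slope more negative than the mean of all samples by about 3 SD, 99.7% confidence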;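 further: fluorescence intensity change per second fitted from 20 to 320 s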); settings: Recombinant KvBeta, NADPH fluorescence decrease slope, 10 min; at 10 µM; stronger effect = lower value
[6] = biological target: Muscarinic acetylcholine receptor M4 (Homo sapiens) (UniProt P08173); test: compounds altering M4/GIRK thallium flux, either direction, primary screen, M4 allosteric agonist project, cell-based, HEK293 M4/GIRK, BTC-AM (AID 625;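 active means fluorescence slope after compound addition differing from the mean of all tested samples at 99.7% confidence, mostly higher but some lower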;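 further: thallium influx through GIRK channels coupled to M4 in HEK293 cells with BTC-AM dye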); settings: at 10 µM, actives lie on both sides
Muscarinic acetylcholine receptor M4 (Homo sapiens), sequence (P08173 whole entry, looked up): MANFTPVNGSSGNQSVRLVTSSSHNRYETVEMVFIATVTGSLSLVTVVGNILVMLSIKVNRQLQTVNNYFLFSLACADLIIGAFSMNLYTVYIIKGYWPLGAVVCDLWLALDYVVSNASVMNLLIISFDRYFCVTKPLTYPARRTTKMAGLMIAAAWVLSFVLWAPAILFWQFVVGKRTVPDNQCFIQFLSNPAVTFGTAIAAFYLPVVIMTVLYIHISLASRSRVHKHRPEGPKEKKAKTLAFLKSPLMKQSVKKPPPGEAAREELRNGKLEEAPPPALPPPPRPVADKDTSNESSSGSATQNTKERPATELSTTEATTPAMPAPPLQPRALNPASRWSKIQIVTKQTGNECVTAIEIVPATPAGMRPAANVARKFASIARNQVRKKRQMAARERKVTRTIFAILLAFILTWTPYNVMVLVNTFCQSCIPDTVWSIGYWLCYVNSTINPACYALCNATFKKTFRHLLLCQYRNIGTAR
Summary of the method: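 Material: M4/GIRK1/GIRK2 stable HEK293 cell line. Medium: pH 7.3 thallium assay buffer. Dosing: single compound concentration, 10 µM final. Schedule: 1 h dye loading, 2 min kinetic read. Measured by: kinetic fluorescence with BTC-AM dye. Read-out: post-addition slope, 15–24 s, of baseline-normalized fluorescence. Benchmarks: carbachol and DMSO controls.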

[7] = inhibitors of Sendai virus-induced IRF3 signaling, primary screen, TLR/RLR signaling modifier project, cell-based, Sendai virus stimulus, luciferase, 10K MLSCN set (AID 602276;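 active means inhibition at or above 50% at 10 µM; inactive means inhibition below 50%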;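 further: firefly luciferase from ISG56 promoter only with Renilla not read in this screen; 0% = Sendai virus plus DMSO and 100% = medium plus DMSO without virus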); settings: HEK293 RL24 IRF3 luciferase reporter, at 10 µM, stronger effect = higher value
[8] = inhibitors of poly I:C-induced TLR3 signaling, primary screen, cell-based, poly I:C stimulus, luciferase, 10K MLSCN set (AID 602277;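 active means inhibition of the reporter signal at or above 50%; inactive means inhibition below 50%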); settings: HEK293-TLR3 RL24 IRF3 luciferase reporter, at 10 µM, stronger effect = higher value

SMILES | cell count [1] | inhibition [1] | inhibition of aggregation [2] | nuclei count [2] | inhibition [3] | nuclei count [3] | fluorescence slope [4] | NADPH fluorescence slope [5] | fluorescence slope [6] | inhibition [7] | inhibition [8]
CC(=O)NCCn1c(SCC(=O)NCC2CCCO2)nc2ccccc2c1=O (stereo not drawn) | 515 | -8.5% (inactive) | 4.3% (inactive) | 110% | 21.7% (inactive) | 103% | -0.471 (inactive) | 5.6e-05 (inactive) | 0.00516 (inactive) | 3.29% (inactive) | 12.9% (inactive)
COc1ccc2c(c1)CCc1c(C(=O)N3CC4(C)CC3CC(C)(C)C4)noc1-2 (stereo not drawn) | 250 | -6.9% (inactive) | 18.9% (inactive) | 98.8% | -59% (inactive) | 104% | -0.586 (inactive) | -1.4e-05 (inactive) | 0.00924 (inactive) | 1.5% (inactive) | 10.1% (inactive)
Cc1c(NC(=O)C(C)OC(=O)COc2cccc3c2OC(C)(C)C3)c(=O)n(-c2ccccc2)n1C (stereo not drawn) | 652 | -11.6% (inactive) | -3.5% (inactive) | 129% | -45.4% (inactive) | 122% | -0.59 (inactive) | -7.7e-05 (inactive) | 0.00305 (inactive) | 4.56% (inactive) | 14.8% (inactive)
COc1cc(OC)cc(-c2nc3cc(C)ccc3o2)c1 | 424 | 1.7% (inactive) | -2% (inactive) | 90.1% | -55.4% (inactive) | 99.4% | -0.55 (inactive) | -4.6e-05 (inactive) | 0.00552 (inactive) | -23.5% (inactive) | -45.9% (inactive)
CCOC(=O)CSc1nnc(-c2cccnc2)n1Cc1ccccc1 | 568 | 16.6% (inactive) | 10.1% (inactive) | 97.1% | -105% (inactive) | 158% | -0.576 (inactive) | 1.1e-05 (inactive) | 0.00573 (inactive) | -4.13% (inactive) | 1.14% (inactive)
COc1ccc(-n2nnc3c(=O)n(C/C=C/c4ccccc4)cnc32)cc1 | 585 | -6.7% (inactive) | -19% (inactive) | 102% | -31.4% (inactive) | 115% | -0.218 (inactive) | -1.5e-05 (inactive) | 0.00695 (inactive) | 12.8% (inactive) | 7.09% (inactive)
O=C1c2ccccc2C(O)(Cc2ccccc2)N1Cc1ccco1 (stereo not drawn) | 425 | -2.9% (inactive) | -10.1% (inactive) | 96.8% | -110% (inactive) | 131% | -0.554 (inactive) | -1.5e-05 (inactive) | 0.00578 (inactive) | 8.83% (inactive) | 21.9% (inactive)
CC(=O)Nc1ccc(NC(=O)c2ccccc2N(C)S(C)(=O)=O)cc1 | 408 | 0.5% (inactive) | -2.3% (inactive) | 111% | -46.3% (inactive) | 94.4% | -0.462 (inactive) | -5.4e-05 (inactive) | 0.00563 (inactive) | 11.7% (inactive) | 10.8% (inactive)
Cc1nc(-c2ccc(NC(=O)c3cccs3)cc2)cs1 | 369 | -3.7% (inactive) | 20.1% (inactive) | 105% | -0.4% (inactive) | 109% | -0.427 (inactive) | -4.1e-05 (inactive) | 0.005 (inactive) | -23.5% (inactive) | -96.4% (inactive)
Cc1ccc(NC(=O)CC2Nc3ccccc3NC2=O)cc1Cl (stereo not drawn) | 357 | 1.4% (inactive) | 14.7% (inactive) | 84.3% | -45.4% (inactive) | 99.7% | -0.545 (inactive) | -1.9e-05 (inactive) | 0.00597 (inactive) | -4.9% (inactive) | -16.9% (inactive)
CCOCCn1cnc2sc(C(=O)Nc3nc(C)c(C(=O)OCC)s3)c(C)c2c1=O | 785 | -3.7% (inactive) | 2.9% (inactive) | 121% | -9.6% (inactive) | 105% | -0.26 (inactive) | 4.1e-06 (inactive) | 0.0063 (inactive) | 11.8% (inactive) | -0.0117% (inactive)
CN(C)c1ccc(/C=C/C(O)=C2/C(=O)N(C)C3(C)CC2c2ccccc2O3)cc1 (stereo not drawn) | 356 | -0.4% (inactive) | -5.2% (inactive) | 102% | -68% (inactive) | 115% | -0.521 (inactive) | -2e-07 (inactive) | 0.0126 (active) | 1.4% (inactive) | 23.4% (inactive)
Cc1cc(C)n2cc(CSCc3ccco3)nc2n1 | 566 | -13.6% (inactive) | 4.9% (inactive) | 89.3% | 18.2% (inactive) | 88.2% | -0.238 (inactive) | -2.7e-05 (inactive) | 0.00628 (inactive) | 11.1% (inactive) | 8.26% (inactive)
COc1cccc(C(c2nnnn2Cc2ccccc2)N2CCN(C(=O)c3ccco3)CC2)c1OC (stereo not drawn) | 414 | 4.3% (inactive) | 5% (inactive) | 69.9% | -195% (inactive) | 161% | -0.473 (inactive) | -2e-05 (inactive) | 0.00486 (inactive) | 8.65% (inactive) | 11.2% (inactive)
O=c1nc(N2CCCC2)nc(Nc2ccccc2)[nH]1 | 478 | 8.9% (inactive) | -12.9% (inactive) | 112% | -62.6% (inactive) | 115% | -0.559 (inactive) | -4e-05 (inactive) | 0.00545 (inactive) | 3.72% (inactive) | 3.61% (inactive)
Cc1cccc(NCc2ccccc2O)c1 | 454 | 4.9% (inactive) | 1.3% (inactive) | 94.5% | 10.3% (inactive) | 104% | -0.55 (inactive) | -2.3e-05 (inactive) | 0.00568 (inactive) | 10.1% (inactive) | 3.99% (inactive)
O=C(CCCn1ncn2c(cc3occc32)c1=O)N1CCc2ccccc2C1 | 363 | -0.7% (inactive) | 4.2% (inactive) | 93.3% | -81.7% (inactive) | 101% | -0.484 (inactive) | -0.00018 (inactive) | 0.00605 (inactive) | 8.38% (inactive) | 8.89% (inactive)
CCOCCCNC(=O)c1c[nH]c2ccc(S(=O)(=O)Nc3cccc(OC)c3)cc2c1=O | 337 | -3.1% (inactive) | -12.3% (inactive) | 99.2% | -85.4% (inactive) | 105% | -0.599 (inactive) | -3.6e-05 (inactive) | 0.00605 (inactive) | 0.375% (inactive) | 0.559% (inactive)
CCCCc1cc(=O)oc2c(CN3CCCC3)c(O)c(Cl)cc12 | 531 | -12.6% (inactive) | -16.7% (inactive) | 46.6% | 26.1% (inactive) | 89.4% | -0.00586 (active) | 0 (inactive) | 0.00532 (inactive) | 20% (inactive) | 19.7% (inactive)
CCOC(=O)c1c(C)oc2ccc(OCC(N)=O)cc12 | 794 | -12.1% (inactive) | -6.7% (inactive) | 36.5% | 20.4% (inactive) | 93.5% | -0.483 (inactive) | -1.6e-05 (inactive) | 0.00617 (inactive) | 5.65% (inactive) | 6.54% (inactive)
CC(=O)NC1(c2nnnn2CCOC(=O)Nc2ccc(Cl)cc2)CCCCC1 | 559 | -12.5% (inactive) | 2.9% (inactive) | 84.6% | -23.9% (inactive) | 91.3% | -0.513 (inactive) | -0.000175 (inactive) | 0.0035 (inactive) | 9.27% (inactive) | 8.82% (inactive)
COCc1cc(C)nc(SCC(=O)Nc2cccc(C)c2C)c1C#N | 578 | -25.9% (inactive) | -17.5% (inactive) | 98% | -62.6% (inactive) | 107% | -0.432 (inactive) | 2.4e-05 (inactive) | 0.0109 (inactive) | -2.58% (inactive) | 38.1% (inactive)
c1ccc(-c2nn3nnnc3c3ccccc23)cc1 | 194 | -3% (inactive) | 6.8% (inactive) | 91.1% | -2.7% (inactive) | 85.1% | -0.573 (inactive) | -2.5e-05 (inactive) | 0.00565 (inactive) | 8.1% (inactive) | 20.5% (inactive)
Cc1cc(C)n(-c2nc3ccccc3c(=O)n2OCCOc2ccccc2)n1 | 533 | -9% (inactive) | -7.8% (inactive) | 107% | -17.9% (inactive) | 94.2% | -0.453 (inactive) | 8.7e-05 (inactive) | 0.00727 (inactive) | -12.3% (inactive) | -13.3% (inactive)
COc1cc2c(cc1OC)-c1cc(OCc3cccnc3)nc(=O)n1CC2 | 753 | -8.4% (inactive) | -4.9% (inactive) | 96.1% | -49% (inactive) | 116% | -0.0427 (active) | -1.1e-05 (inactive) | 0.00535 (inactive) | 31.6% (inactive) | 28.8% (inactive)
CCOc1ccc(C(=O)Nc2cc(C)on2)cc1OCC | 372 | -2.3% (inactive) | -2.8% (inactive) | 110% | -61.3% (inactive) | 108% | -0.437 (inactive) | -5.8e-05 (inactive) | 0.00551 (inactive) | 11.5% (inactive) | 7.31% (inactive)
COc1ccc(CN2C(=O)CN=C2Nc2ccc(C)cc2C)cc1 | 809 | -7.5% (inactive) | -10.3% (inactive) | 122% | -3.6% (inactive) | 95.6% | -0.555 (inactive) | 6.9e-05 (inactive) | 0.00584 (inactive) | 16.8% (inactive) | 23% (inactive)
CCCCN(CC)S(=O)(=O)c1ccc2c(c1)CCCN2C(C)=O | 490 | 2.9% (inactive) | 17.1% (inactive) | 111% | -88.5% (inactive) | 103% | -0.545 (inactive) | -2.8e-05 (inactive) | 0.0053 (inactive) | 0.955% (inactive) | 6.93% (inactive)
